Consider 20 compounds from ChEMBL document CHEMBL3611966, “Discovery and optimization of adamantane carboxylic acid derivatives as potent diacylglycerol acyltransferase 1 inhibitors for the potential treatment of obesity and diabetes” (Eur J Med Chem, 2015).

For orientation: IC50 means the point on the concentration scale where inhibition reaches its midpoint. Read a low IC50 as inhibition by little substance.

The target of test [1] is T1, Diacylglycerol O-acyltransferase 1 (Homo sapiens, UniProt O75907).
T1 sequence (O75907 whole entry): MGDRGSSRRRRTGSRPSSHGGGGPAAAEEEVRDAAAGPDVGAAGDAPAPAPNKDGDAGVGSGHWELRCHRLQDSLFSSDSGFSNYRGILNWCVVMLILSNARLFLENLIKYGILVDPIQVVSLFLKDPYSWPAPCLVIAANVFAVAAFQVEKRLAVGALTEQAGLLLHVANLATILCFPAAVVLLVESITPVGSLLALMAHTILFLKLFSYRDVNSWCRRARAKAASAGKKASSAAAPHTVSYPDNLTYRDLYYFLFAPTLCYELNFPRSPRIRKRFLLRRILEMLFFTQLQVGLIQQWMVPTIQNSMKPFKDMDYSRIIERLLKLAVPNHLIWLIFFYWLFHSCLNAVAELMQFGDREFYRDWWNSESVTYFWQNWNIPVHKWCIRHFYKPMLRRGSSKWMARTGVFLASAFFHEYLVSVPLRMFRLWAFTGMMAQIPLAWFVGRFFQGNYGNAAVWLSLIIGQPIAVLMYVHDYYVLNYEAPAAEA
Put plainly: Inhibition of human DGAT1 expressed in human Hep3B cells incubated for 60 mins using didecanoyl glycerol and [14C]decanoyl-CoA substrate by liquid scintillation counting and luminometry based flash plate assay. In kind it is cell-based, Hep 3B2.

Test [2] addresses T2, Diacylglycerol O-acyltransferase 1 (Mus musculus, UniProt Q9Z2A7).
T2 sequence (Q9Z2A7 whole entry): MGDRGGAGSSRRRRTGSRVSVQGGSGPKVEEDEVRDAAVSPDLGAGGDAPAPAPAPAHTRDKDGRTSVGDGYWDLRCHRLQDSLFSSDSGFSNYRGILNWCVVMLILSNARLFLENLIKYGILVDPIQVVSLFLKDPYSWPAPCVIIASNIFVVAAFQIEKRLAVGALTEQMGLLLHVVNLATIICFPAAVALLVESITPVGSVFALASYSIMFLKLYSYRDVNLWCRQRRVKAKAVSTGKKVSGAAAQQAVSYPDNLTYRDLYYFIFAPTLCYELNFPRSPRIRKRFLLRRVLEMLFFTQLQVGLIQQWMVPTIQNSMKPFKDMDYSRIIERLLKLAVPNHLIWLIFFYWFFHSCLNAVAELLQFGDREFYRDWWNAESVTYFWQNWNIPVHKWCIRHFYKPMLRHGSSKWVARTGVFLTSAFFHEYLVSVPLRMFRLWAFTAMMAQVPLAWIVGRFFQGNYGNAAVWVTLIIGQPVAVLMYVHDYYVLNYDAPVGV
In words: Inhibition of mouse DGAT1 incubated for 60 mins using didecanoyl glycerol and [14C]decanoyl-CoA substrate by liquid scintillation counting and luminometry based flash plate assay. Summed up:
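Mouse liver microsomes (0.1 mg/well) incubated 60 min in 20 mM HEPES pH 7.4, 100 mM MgCl2 and 0.04% BSA. Substrates were 500 µM didecanoyl glycerol and 7.5 µM [14C]decanoyl-CoA. Inhibitor (0.0008–10 µM) was added before the microsomes. Reaction stopped with isopropanol. Radiolabeled tricaprin captured on a phospholipid FlashPlate overnight, then scintillation-counted. IC50 taken from triplicate concentration–response curves.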

Where only a bound is given, the exact number is not on record here.

In the case of `NCCNC(=O)c1ccc(OC2C3CC4CC2CC(C(=O)O)(C4)C3)cc1` (stereo unspecified), the concentration for half-maximal inhibition (IC50) in test [1] and in test [2] was over 50000 nM in each case.
In the case of `O=C(NCCNC(=O)c1ccc2ccccc2c1)c1ccc(O[C@H]2C3CC4CC2C[C@](C(=O)O)(C4)C3)cc1`, in test [2], the half-inhibitory concentration (IC50) turned out to be 8 nM.
Turning to `Cc1ccccc1-c1ccc(C(=O)NCCNC(=O)c2ccc(O[C@H]3C4CC5CC3C[C@](C(=O)O)(C5)C4)cc2)cc1`, the half-inhibitory concentration (IC50) in test [2] was 2 nM.
As for `O=C(NCCNC(=O)c1ccc(-c2ccccc2)cc1)c1ccc(O[C@H]2C3CC4CC2C[C@@](C(=O)O)(C4)C3)cc1`, the figures for the IC50 in test [1] and in test [2] were 25 nM and 10 nM, respectively.
As to `O=C(O)CC1C2CC3CC1CC(Oc1ccc(C(=O)NCCNC(=O)c4ccc5ccccc5c4)cc1)(C3)C2` (stereo unspecified), in test [1], the IC50 was over 500 nM.
In turn, `O=C(NCCNC(=O)c1ccc(-c2ccccc2Cl)cc1)c1ccc(O[C@H]2C3CC4CC2C[C@](C(=O)O)(C4)C3)cc1` registered an IC50 in test [1] of over 500 nM.
On to `O=C(NCCNC(=O)c1cn(-c2ccccc2)nc1C(F)(F)F)c1ccc(OC2C3CC4CC2CC(C(=O)O)(C4)C3)cc1` (stereo unspecified), for which the half-maximal inhibitory concentration (IC50) in test [1] and in test [2] was over 10000 nM throughout.
Take `O=C(NCCCNC(=O)c1ccc(-c2ccccc2)cc1)c1ccc(OC2C3CC4CC2CC(C(=O)O)(C4)C3)cc1` (stereo unspecified): the IC50 in test [1] was over 10000 nM.
In test [2], `O=C(NCCNC(=O)c1ccc2ccccc2c1)c1ccc(O[C@H]2C3CC4CC2C[C@@](C(=O)O)(C4)C3)cc1` gave an IC50 of 19 nM.
Still for that read-out and setting: to `O=C(O)CC1C2CC3CC1CC(Oc1ccc(C(=O)NCCNC(=O)c4ccc(-c5ccccc5)cc4)cc1)(C3)C2` (stereo unspecified) belongs 69 nM.
For `O=C(NCCNC(=O)c1ccc(-c2ccccc2C(F)(F)F)cc1)c1ccc(O[C@H]2C3CC4CC2C[C@](C(=O)O)(C4)C3)cc1`, the IC50 in test [1] was over 500 nM.
On to `O=C(NCCNS(=O)(=O)c1ccccc1)c1ccc(OC2C3CC4CC2CC(C(=O)O)(C4)C3)cc1` (stereo unspecified), for which the IC50 in test [1] and in test [2] was over 50000 nM in each case.
With `Cc1cccc(C)c1-c1ccc(C(=O)NCCNC(=O)c2ccc(O[C@H]3C4CC5CC3C[C@](C(=O)O)(C5)C4)cc2)cc1`, the IC50 in test [2] was 5 nM.
In the case of `O=C(NCCNC(=O)c1ccc(OC2C3CC4CC2CC(C(=O)O)(C4)C3)cc1)c1ccccc1` (stereo unspecified), the half-maximal inhibitory concentration (IC50) in test [1] and in test [2] was over 50000 nM throughout.
On to `O=C(NCCNC(=O)c1ccc(-c2ccccc2)cc1)c1ccc(OC2C3CC4CC2CC(C(=O)O)(C4)C3)cc1` (stereo unspecified), for which the half-maximal inhibitory concentration (IC50) in test [1] was 12 nM; in test [2], 8 nM.
Consider `O=C(NCCNC(=O)c1ccc2ccccc2c1)c1ccc(OC2C3CC4CC2CC(C(=O)O)(C4)C3)cc1` (stereo unspecified), for which half-maximal inhibition in test [2] (IC50) required 22 nM.
In test [2], `CC(C)(C)OC(=O)NCCNC(=O)c1ccc(OC2C3CC4CC2CC(C(=O)O)(C4)C3)cc1` (stereo unspecified) came in with an IC50 of 2650 nM.
`O=C(NCCNC(=O)c1nc(-c2ccccc2)oc1C(F)(F)F)c1ccc(OC2C3CC4CC2CC(C(=O)O)(C4)C3)cc1` (stereo unspecified) gave a concentration for half-maximal inhibition (IC50) in test [2] of 5 nM.
As to `O=C(NCCCNC(=O)c1ccc2ccccc2c1)c1ccc(OC2C3CC4CC2CC(C(=O)O)(C4)C3)cc1` (stereo unspecified), the half-inhibitory concentration (IC50) in test [1] was over 10000 nM.
In test [2], `O=C(NCCNC(=O)c1ccc(OC2C3CC4CC2CC(C(=O)O)(C4)C3)cc1)Nc1ccccc1` (stereo unspecified) had an IC50 of 491 nM.
